Data set [1] has as its system Swi6. Briefly: Swi6 self-association by sedimentation equilibrium/velocity AUC. Format: binding, S. pombe. Particulars: AUC, Supplementary Fig. 6.
For data set [2], the target named is T1, Swi6 (Schizosaccharomyces pombe, UniProt P40381).
T1 sequence (P40381 1-328): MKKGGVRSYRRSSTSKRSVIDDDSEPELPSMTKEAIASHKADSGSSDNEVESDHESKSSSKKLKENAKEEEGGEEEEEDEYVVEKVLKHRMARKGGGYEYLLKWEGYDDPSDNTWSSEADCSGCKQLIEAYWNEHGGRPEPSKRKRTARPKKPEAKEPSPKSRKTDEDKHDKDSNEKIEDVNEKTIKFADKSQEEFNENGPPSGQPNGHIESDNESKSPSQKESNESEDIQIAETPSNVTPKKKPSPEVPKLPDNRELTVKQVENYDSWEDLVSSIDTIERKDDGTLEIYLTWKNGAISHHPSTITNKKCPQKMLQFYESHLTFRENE
The description is as above. Particulars: AUC. It counts as binding, S. pombe.

The target in data set [3] is Swi6 (Schizosaccharomyces pombe, UniProt P40381, C121S/C124S/C310S). Described as above. It counts as binding, S. pombe. Particulars: all three native cysteines mutated to serines; Supplementary Fig. 5.
For data set [4], the system named is Swi6. In words: SV AUC weighted average sedimentation coefficient. Format: binding, S. pombe. Particulars: [Swi6^WT] = 20μM.
For data set [5], the system named is H3K9me3 tail peptide. In words: H3 tail peptide binding. Conditions: Supplementary Fig. 5. The method, boiled down:
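Intrinsic Trp fluorescence (W104 in aromatic cage): 200nM Swi6 in 20mM HEPES pH 7.5, 150mM KCl, 1 mM DTT, titrated with H3 peptide (residues 1–18), K9 trimethylated or unmethylated. 10min at 30°C, excitation 295 nm, emission read at 330 nm. Kd from 1:1 binding fit, averaged over three independent data sets.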

In data set [6] the test system is H3K9me3 nucleosomes. Briefly: Nucleosome binding by fluorescence anisotropy/polarization. Set-up: species or system Xenopus laevis. The method, boiled down: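 Core nucleosomes assembled from recombinant Xenopus histones on 147 bp 601 DNA, one end 6-carboxyfluorescein-labelled; H3K9me3 mimicked by methyl-lysine analog (H3KC9me3). 5-10 nM nucleosomes titrated with Swi6 in 20mM HEPES pH 7.5, 150mM KCl, 1 mM DTT, 0.01% NP40; 30 min at 24°C; FP at λex 480/λem 530nm. Fit to a two-step model giving Kd1 (Swi6–nucleosome) and Kd2 (scaffolded Swi6–Swi6); n ≥ 3, s.e.m.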
A general note: In fluorescence polarisation assays a small probe gives low polarisation when free and higher when bound to something large.

For data set [7], the system named is ura4+ reporter gene inserted at the pericentromeric imr region. In words: ura4+ reporter silencing assay. It counts as cell-based, S. pombe. Particulars: 5-FOA medium, 30°C, 2-3 days; Fig. 4d. The method, boiled down: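 Strains grown overnight to saturation, adjusted to OD600 of 1 for the most concentrated spot, then 5-fold serial dilutions plated on non-selective YS and on 5-FOA (2 grams/liter) media.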

Data set [8] relates to Swi6. In words: Swi6 protein levels in vivo. Format: cell-based, S. pombe. Particulars: silencing strains; Supplementary Fig. 9. The method, boiled down:
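Detection with rabbit polyclonal antibodies raised against recombinant Swi6.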

Data set [9] deals with H3K9me3 tail peptide (UniProt P68431). In words: other fluorescence titration + fluorescence polarisation.
Data set [10] concerns the molecule itself. Briefly: AUC.
Data set [11] deals with the molecule itself. Briefly: AUC. The source holds these as a separate data set.

Positions count from the first letter of the chain named. Where only a bound is given, the exact number is not on record here.

Sequence of Swi6 (Schizosaccharomyces pombe, UniProt P40381, C121S/C124S/C310S) (P40381 whole entry C121S/C124S/C310S): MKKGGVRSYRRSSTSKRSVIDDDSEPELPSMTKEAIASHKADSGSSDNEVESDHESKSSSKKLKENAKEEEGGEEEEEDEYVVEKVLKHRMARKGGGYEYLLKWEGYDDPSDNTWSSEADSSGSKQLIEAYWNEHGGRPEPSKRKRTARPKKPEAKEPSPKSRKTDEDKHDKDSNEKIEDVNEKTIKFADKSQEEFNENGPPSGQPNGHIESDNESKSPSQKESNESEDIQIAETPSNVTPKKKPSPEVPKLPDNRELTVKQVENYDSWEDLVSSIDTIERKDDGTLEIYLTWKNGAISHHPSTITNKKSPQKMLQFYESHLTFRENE

Consider “Swi6-CFP: Swi6 with the CFP tag moved to the C-terminus”, for which the “sedimentation coefficient compared to CFP-Swi6 (in words)” value in data set [1] is on record as “lower sedimentation coefficient”.
As for “Swi6^WT: major S. pombe HP1 protein, Swi6, wild type”, the “1/Kobsiso, isodesmic self-association of Swi6 dimers (chain elongation)” value in data set [2] (SE and SV global analysis, 8°C, RB: 20mM HEPES pH 7.5, 150mM KCl, 1 mM DTT) is around 70 µM. Also, the “Swi6 dimerization with saturating methylated H3 tail peptide” value in data set [2] (saturating methylated H3 tail peptide, Supplementary Fig. 4) was “weakened”. Also, the “effect of mutating native cysteines on oligomerization” value in [3] is “destabilized oligomerization”. The “sedimentation coefficient, tetramer (S4)” value in [4] is ~ 5.2 S. Besides, in data set [5], the “effect of mutating native cysteines on H3 peptide binding” value is on record as “destabilized oligomerization, H3 peptide binding”. The “effect of mutating native cysteines on nucleosome binding” value in data set [6] (Supplementary Fig. 5) is “destabilized oligomerization, H3 peptide binding, and nucleosome binding”.

B1: Swi6^LoopX (natural protein)
chain: T1 sequence (P40381 1-328) with R93A, K94A
As to B1, the “discrimination for the methyl mark in nucleosome binding” value in data set [6] (fluorescence anisotropy, Fig. 4a and Supplementary Fig. 8) was “discrimination for the methyl mark was maintained”. For the same molecule, the “silencing of ura4+ reporter” value in data set [7] is reported as “defects in silencing that are comparable to the swi6+ deletion strain”. Further, the Swi6 protein levels result in data set [8] is recorded as “not due to reductions in protein levels”. Further, the fold stronger binding than Swi6^WT in [9] was determined as 6 fold.

B2: CFP-Swi6 (natural protein, S. pombe, UniProt P40381 1-328, looked up)
chain: T1 sequence (P40381 1-328)
With B2, the “fold weaker dimer than Swi6^WT” value in [10] is around 10 fold.

B3: Swi6^WT (natural protein, S. pombe, UniProt P40381 1-328, looked up)
chain: T1 sequence (P40381 1-328)
On to B3, for which, in data set [11], the Kd is below 1 nM.

In general, Kd refers to the constant that tells how readily two partners part at equilibrium. The low end stands for tighter binding, the high end for weaker binding.

Source of the values: PMC3907283 (Nature, 2013).
